Screens as filed in PubChem.
Shown are actives, neighbours in structure and some others; about 12% of the full set was active somewhere.
Wee1 stabilizer: inhibitors of human Wee1 degradation | AID 1321 | HeLa Luc-Wee1K328M stability, luciferase luminescence; 100% = proteasome inhibitor MG132 effect | actives 1.2% (n = 220,000) | reporter increase, % at 5 µM;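 active = activation above the mean of all tested compounds plus 3 SD, set per screening run, cut at about 8.8% in these data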;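 also: cells exposed to compound for 20 h before luminescence read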
Target sequence (P30291 whole entry K328M): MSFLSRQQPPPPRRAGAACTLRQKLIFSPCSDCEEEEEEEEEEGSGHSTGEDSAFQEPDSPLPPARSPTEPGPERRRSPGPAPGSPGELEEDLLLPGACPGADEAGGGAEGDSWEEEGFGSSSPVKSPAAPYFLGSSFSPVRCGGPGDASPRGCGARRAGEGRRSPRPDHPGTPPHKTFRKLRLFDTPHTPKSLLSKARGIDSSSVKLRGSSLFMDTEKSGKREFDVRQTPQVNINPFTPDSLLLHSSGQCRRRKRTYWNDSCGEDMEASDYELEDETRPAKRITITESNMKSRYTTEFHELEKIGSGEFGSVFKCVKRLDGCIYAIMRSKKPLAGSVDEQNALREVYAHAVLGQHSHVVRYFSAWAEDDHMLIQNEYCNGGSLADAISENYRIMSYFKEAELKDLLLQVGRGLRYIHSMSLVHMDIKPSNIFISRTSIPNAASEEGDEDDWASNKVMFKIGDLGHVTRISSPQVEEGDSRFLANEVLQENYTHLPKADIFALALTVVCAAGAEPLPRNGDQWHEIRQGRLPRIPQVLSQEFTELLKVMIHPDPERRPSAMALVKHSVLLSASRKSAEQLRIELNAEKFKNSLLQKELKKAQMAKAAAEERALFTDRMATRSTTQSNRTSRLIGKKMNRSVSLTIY
L major viab: inhibitors of Leishmania major promastigote growth; Leishmania major promastigotes, resazurin fluorescence viability; inhibition, % at 10 µM; actives 9% (n = 200,000); AID 1063;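 also: promastigotes grown with compound for 44 hours at 28 °C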
Arbovirus anti: blocks arbovirus infection | inhibition, % at 10 µM | arbovirus infection cell-based antiviral screen | actives 0.37% (n = 200,000); in the data active = inhibition above about 30%
Rad51 HR inh: blocks human Rad51 in homologous recombination | inhibition, % at 10 µM | hRad51 DNA strand exchange, fluorescence dequenching | actives 0.085% (n = 200,000) | Q06609;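 active = inhibition above 40% at the single screening dose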
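material = hRad51 filaments on single-stranded DNA | timing = filaments 15 min 37 °C, then compound 30 min | signal = FRET fluorescence dequenching, excitation 485 nm, emission 520 nm | benchmarks = control wells and blank wells on each plate | evaluation = percent inhibition relative to plate controls and blanks | compound = 10 µM final, single point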
PKD1 kinase inh: blocks activity of human protein kinase D1; PKD1 kinase fluorescence polarization assay; actives 0.056% (n = 200,000); Q15139; inhibition, % (no concentration beside the values)
CHOP inh: CHOP inhibition in unfolded protein response; actives 3.8% (n = 220,000); CHO-K1 CHOP-promoter luciferase, tunicamycin-induced, 15-18 h; inhibition, % at 10 µM;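 active = compounds that reduced the stress-induced luciferase reporter signal by more than about 70% of percent inhibition, limit read from the data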
Of the large screens only hits and unclear results are named; the others gave an inactive call. Rule as the data show it, unless noted: active = inhibition above about 50%; inactive = the rest.

Cc1cc(C)n(-c2nc3ccccc3nc2N2CCN(S(=O)(=O)c3ccc(F)c(C)c3)CC2)n1	none
COc1ccc(N2CCN(C(=O)c3cccnc3)CC2)c([N+](=O)[O-])c1	none (no result: Rad51 HR inh)
CC(C)(C)C(=O)Nc1cccc(-c2ncon2)c1	none (no result: L major viab, Arbovirus anti, PKD1 kinase inh)
O=c1[nH]c(-c2ccccn2)nc2ccccc12	none
CSc1ccc(CN2CCC(O)CC2)cc1	L major viab 81 (no result: Rad51 HR inh, CHOP inh)
CCOc1cc(CNCCc2ccccc2)ccc1OCC(=O)NC(C)(C)C	L major viab 99.8
O=C(NCc1ccccn1)C(=O)C1C(=O)Nc2ccccc21 (configuration not stated)	Wee1 stabilizer 9.5
COc1cc(CNCc2ccccn2)ccc1OCc1cccc(Cl)c1	L major viab 99
CCc1ccccc1N(C(=O)CCC(=O)Nc1cc(C)on1)C(C(=O)NC1CCCC1)c1ccco1 (configuration not stated)	none (no result: Wee1 stabilizer, L major viab, Arbovirus anti, PKD1 kinase inh, CHOP inh)
CCCCc1ccc(N/C(N)=N/c2nc(C)cc(C)n2)cc1	none (no result: L major viab, Arbovirus anti, PKD1 kinase inh)
N#Cc1c2ccc(O)cc2n2ccccc12	L major viab 100
O=C(/C=C/c1cn(CC(O)CN2CCCCC2)c2ccccc12)c1cccs1 (configuration not stated)	L major viab 99
CCN1CCN(S(=O)(=O)c2ccc3ccccc3c2)CC1	none
CC(C)Sc1nc2ccccc2n1CC(=O)O	none
CCCN(CCC)CCCOC(=O)c1ccc(Cl)cc1Cl	L major viab 90.1
CCOC(=O)C1(Cc2ccccc2)CCN(Cc2cc(OC)c3c(c2)OCO3)CC1	L major viab 91
COc1cc(CN2CCN(c3ccc(C)cc3)CC2)cc([N+](=O)[O-])c1O	L major viab 86, Rad51 HR inh 117
COc1ccccc1NC(=O)Cn1nnc(-c2ccccc2NC(=O)c2cc3ccccc3oc2=O)n1	L major viab 101
Cn1c(=O)c2c(nc(NCCCN3CCOCC3)n2Cc2ccc(Cl)c(Cl)c2)n(C)c1=O	L major viab 99 (no result: Arbovirus anti, Rad51 HR inh, CHOP inh)
O=C(CCC1CCCN(Cc2ccc3c(c2)CCO3)C1)NCc1ccc(F)c(F)c1 (configuration not stated)	L major viab 99
CC(C)=CCC12Oc3cc(O)ccc3C1(O)Oc1cc(O)c([C@H]3C=C(C)CC(c4ccc(O)cc4O)[C@H]3C(=O)c3ccc(O)cc3O)c(O)c1C2=O (some centres not stated)	none (no result: Wee1 stabilizer, L major viab, Arbovirus anti, PKD1 kinase inh, CHOP inh)
CC(=O)Nc1ccc(/C=C/c2ccc3c([N+](=O)[O-])cccc3n2)cc1	none
COc1ccc(OC)c(-c2cc(C(=O)Nc3c(C)nn(Cc4ccccc4Cl)c3C)no2)c1	L major viab 52.2
CNC(=O)C1=C(C)n2c(nc3ccccc32)NC1c1ccc(OC)cc1 (configuration not stated)	none (no result: Rad51 HR inh)
OC[C@H]1O[C@@H](n2cnc3c(NC4CCCC4)ncnc32)C(O)[C@H]1O (some centres not stated)	none (no result: Wee1 stabilizer, L major viab, Arbovirus anti, Rad51 HR inh, PKD1 kinase inh)
COc1ccccc1NC(=S)N1CCNC(=O)C1CC(=O)Nc1cccc(C)c1 (configuration not stated)	none (no result: L major viab, Arbovirus anti, PKD1 kinase inh)
Cc1ccccc1N1C(=O)C(Oc2ccc(Cl)cc2)C1CNCCCOC(C)C (configuration not stated)	L major viab 93
NS(=O)(=O)c1ccc(N2N=C(c3ccccc3)CC2c2ccccc2)cc1 (configuration not stated)	CHOP inh 81
Cc1cc(NC(=O)CCC(=O)N(CC2CCCO2)C(C(=O)NC2CCCC2)c2ccccc2C)no1 (configuration not stated)	none (no result: Arbovirus anti, CHOP inh)
Cc1onc(C(=O)NCc2ccccn2)c1[N+](=O)[O-]	none
O=C(COc1ccccc1)NC1CCCc2ccccc21 (configuration not stated)	L major viab 51
CCCNC(=O)/C=C/C(=O)O	none
COc1ccc(NC(=O)c2cccnc2)c(OC)c1	none
CN(C(=O)Nc1ccc(C(C)(C)C)cc1)C1CCCCC1	none (no result: L major viab, Arbovirus anti, PKD1 kinase inh)
COc1ccc(N2CCN(Cc3nc(-c4ccccc4)no3)CC2)cc1	none
COc1ccccc1/C=N/NC(=Nc1ccc(C)cc1)c1nc2ccccc2s1	none (no result: Rad51 HR inh)
O=C(COc1ccc(Cl)cc1Br)NC(=O)NCc1ccccc1	CHOP inh 84.2
CSc1ccc(CNc2ccc(C)cc2)cc1	L major viab 99.9
CC(C)c1ccc(CN2CC(C(=O)Nc3ccccc3)CC2=O)cc1 (configuration not stated)	L major viab 62
O=C1CCC/C1=c1\s/c(=C\c2cccnc2)c(=O)n1-c1ccccc1	L major viab 55
Cc1ccc(C(=O)Nc2cccc(C(=O)NCc3ccccc3)c2)cc1	L major viab 52
O=Nc1ccc2oc(=O)ccc2c1	none (no result: Wee1 stabilizer, L major viab, Arbovirus anti, Rad51 HR inh, PKD1 kinase inh)
S=C(Nc1ccc(Oc2ccccc2)cc1)NC1CCCC1	none
